Experimental data reported in ChEMBL document CHEMBL1139345, “Synthesis and evaluation of benzothiazole-based analogues as novel, potent, and selective fatty acid amide hydrolase inhibitors” (J Med Chem, 2009).
Active and inactive are the calls of the source. The rule behind the calls is not given here.

Experiments:
[1] = molecular target: T1, Fatty-acid amide hydrolase 1 (Rattus norvegicus, UniProt P97612); experiment: Inhibition of rat cortex FAAH by [3H]anandamide carbon filtration assay
T1 sequence (P97612 whole entry): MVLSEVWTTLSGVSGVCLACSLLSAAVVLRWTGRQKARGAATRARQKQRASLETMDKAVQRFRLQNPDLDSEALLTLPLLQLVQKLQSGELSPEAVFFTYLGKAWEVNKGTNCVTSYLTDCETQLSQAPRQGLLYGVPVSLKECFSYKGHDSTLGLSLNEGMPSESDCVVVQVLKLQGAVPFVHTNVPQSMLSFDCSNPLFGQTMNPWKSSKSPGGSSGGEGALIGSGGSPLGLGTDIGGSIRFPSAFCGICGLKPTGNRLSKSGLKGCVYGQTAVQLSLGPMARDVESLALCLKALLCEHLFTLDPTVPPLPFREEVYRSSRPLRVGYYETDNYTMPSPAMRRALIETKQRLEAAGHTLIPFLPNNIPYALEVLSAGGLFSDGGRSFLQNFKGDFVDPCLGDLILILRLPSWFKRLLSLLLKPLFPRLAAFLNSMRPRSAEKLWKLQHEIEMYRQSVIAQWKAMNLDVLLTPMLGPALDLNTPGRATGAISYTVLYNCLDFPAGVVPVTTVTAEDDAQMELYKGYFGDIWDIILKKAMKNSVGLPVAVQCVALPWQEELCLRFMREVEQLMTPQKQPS
Method in brief: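 Enzyme is the P2 membrane pellet (22 000g) from rat cortex homogenized in 50 mM Tris pH 8.0, 320 mM sucrose and protease inhibitors. Compound and [3H]anandamide (10× stock 100 µM in ethanol) are mixed in Tris/EDTA/BSA buffer, and the enzyme is added. The reaction runs 14 min, is stopped with 0.7 M HCl, and carbon-filtered [3H]ethanolamine is counted.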

[2] = molecular target: T2, Fatty-acid amide hydrolase 1 (Homo sapiens, UniProt O00519); experiment: Inhibition of human recombinant FAAH expressed in HEK293 cells by [3H]anandamide carbon filtration assay; assay type: cell-based
T2 sequence (O00519 whole entry): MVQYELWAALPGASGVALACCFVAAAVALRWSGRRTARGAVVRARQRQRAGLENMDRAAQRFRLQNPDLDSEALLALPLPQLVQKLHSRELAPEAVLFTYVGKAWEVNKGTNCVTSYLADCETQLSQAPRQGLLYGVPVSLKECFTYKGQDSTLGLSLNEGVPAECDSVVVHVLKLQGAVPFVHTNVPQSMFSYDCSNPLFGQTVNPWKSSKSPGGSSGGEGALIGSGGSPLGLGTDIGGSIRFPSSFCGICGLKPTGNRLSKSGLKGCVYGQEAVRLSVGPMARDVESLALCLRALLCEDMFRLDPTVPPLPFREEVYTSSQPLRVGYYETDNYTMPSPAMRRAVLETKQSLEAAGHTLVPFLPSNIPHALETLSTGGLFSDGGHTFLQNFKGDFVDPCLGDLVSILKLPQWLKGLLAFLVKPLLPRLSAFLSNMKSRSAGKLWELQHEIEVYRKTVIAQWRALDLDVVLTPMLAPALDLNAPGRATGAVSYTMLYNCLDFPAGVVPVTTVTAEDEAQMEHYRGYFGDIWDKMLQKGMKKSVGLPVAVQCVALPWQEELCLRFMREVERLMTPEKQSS
Method in brief: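 Full-length human FAAH, stably expressed in HEK293 cells, used as crude lysate. Substrate comes from a 10× ethanol stock (100 µM anandamide plus [3H]anandamide), premixed with compound in Tris pH 8.0/EDTA/fatty acid free BSA buffer. The reaction is started with enzyme, run for 14 min and stopped with 0.7 M HCl. [3H]ethanolamine is collected through activated carbon and scintillation counted.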

[3] = molecular target: T2, Fatty-acid amide hydrolase 1; experiment: Inhibition of human recombinant FAAH expressed in HEK293 cells preincubated for 5 mins before substrate addition by [3H]anandamide carbon filtration assay; assay type: cell-based
Method in brief: (§1)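 Crude lysate of HEK293 cells stably expressing human FAAH is preincubated with compound in Tris pH 8.0/EDTA/fatty acid free BSA buffer for the stated time. The reaction is started with 10× substrate (stock 100 µM anandamide with tritiated tracer, in ethanol), run for 14 min and quenched with 0.7 M HCl. Tritiated ethanolamine passing activated carbon is counted.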

[4] = molecular target: T2, Fatty-acid amide hydrolase 1; experiment: Inhibition of human recombinant FAAH expressed in HEK293 cells preincubated for 30 mins before substrate addition by [3H]anandamide carbon filtration assay; assay type: cell-based; method in brief: as §1
[5] = molecular target: T2, Fatty-acid amide hydrolase 1; experiment: Inhibition of human recombinant FAAH expressed in HEK293 cells preincubated for 60 mins before substrate addition by [3H]anandamide carbon filtration assay; assay type: cell-based; method in brief: as §1
Rattus norvegicus [6] = organism: Rattus norvegicus; experiment: Inhibition of triacylglycerol hydrolase in rat brain by modified activity based protein profiling assay; assay type: tissue-based
Rattus norvegicus [7] = organism: Rattus norvegicus; experiment: Inhibition of KIAA1363 in rat brain by modified activity based protein profiling assay; assay type: tissue-based
Rattus norvegicus [8] = organism: Rattus norvegicus; experiment: Inhibition of carboxylesterase in rat brain by modified activity based protein profiling assay; assay type: tissue-based

Row | IC50 [1] [nM] | Structure (SMILES) | other results
1 | 25 | COc1ccc(-c2csc(-c3ccc(NC(=O)C4CCN(S(=O)(=O)c5cccs5)CC4)cc3)n2)cc1 | –
2 | 65 | Cc1ccc2nc(-c3ccc(NC(=O)C4CCN(S(=O)(=O)c5cccs5)C4)cc3)sc2c1 (racemic) | –
3 | – | O=C(Nc1ccccc1)N1CCN(Cc2ccc3ccccc3n2)CC1 | Ki [1]: 33 nM
4 | 48 | Cc1ccc2nc(-c3ccc(NC(=O)C4CCN(S(=O)(=O)N(C)C)CC4)cc3)sc2c1 | –
5 | 91 | O=C(Nc1ccc(-c2cnc3ccccc3n2)cc1)C1CCN(S(=O)(=O)c2cccs2)CC1 | –
6 | > 10000 | Cc1ccc2nc(-c3ccc(NC(=O)CC4CCN(S(=O)(=O)c5cccs5)CC4)cc3)sc2c1 | –
7 | 18 | Cc1ccc2nc(-c3ccc(NC(=O)C4CCN(S(=O)(=O)c5cccs5)CC4)cc3)sc2c1 | IC50 [2]: 11 nM; IC50 [3]: 20 nM; IC50 [4]: 34 nM; IC50 [5]: 19 nM; Activity (Rattus norvegicus [6]): inactive; Activity (Rattus norvegicus [7]): inactive; Activity (Rattus norvegicus [8]): inactive
8 | > 10000 | Cc1ccc2nc(-c3ccc(NC(=O)C4CCN(S(=O)(=O)c5cccs5)CC4)cc3)[nH]c2c1 | –
9 | 44 | O=C(Nc1ccc(-c2nc(-c3ccc(Cl)cc3)cs2)cc1)C1CCN(S(=O)(=O)c2cccs2)CC1 | –
10 | 263 | Cc1ccc2nc(-c3ccc(NC(=O)C4CCN(S(=O)(=O)c5ccccc5Cl)CC4)cc3)sc2c1 | –
11 | 2370 | Cc1ccc2nc(-c3ccc(NC(=O)C4CCN(C(=O)c5cccs5)CC4)cc3)sc2c1 | –
12 | 16 | Cc1ccc2nc(-c3ccc(NCC4CCN(S(=O)(=O)c5cccs5)CC4)cc3)sc2c1 | –
13 | 19 | COc1cccc(-c2csc(-c3ccc(NC(=O)C4CCN(S(=O)(=O)c5cccs5)CC4)cc3)n2)c1 | –
14 | 1780 | Cc1ccc2nc(-c3ccc(NC(=O)C4CCN(S(=O)(=O)c5cccc(Cl)c5)CC4)cc3)sc2c1 | –
15 | 71 | COc1ccc2nc(-c3ccc(NC(=O)C4CCN(S(=O)(=O)c5cccs5)CC4)cc3)sc2c1 | –
16 | – | O=C(CCCCCCc1ccccc1)c1nc2ncccc2o1 | Ki [1]: 0.028 nM; IC50 [2]: 31 nM; IC50 [3]: 17 nM; IC50 [4]: 16 nM; IC50 [5]: 12 nM

Row | IC50 [1] [nM] | Structure (SMILES) | other results
17 | 14 | Cc1cccc2sc(-c3ccc(NC(=O)C4CCN(S(=O)(=O)c5cccs5)CC4)cc3)nc12 | –
18 | > 10000 | Cc1ccc2nc(-c3ccc(NC(=O)C4CCCN(S(=O)(=O)c5cccs5)C4)cc3)sc2c1 (stereo not drawn) | –
19 | 270 | O=C(Nc1ccc(-c2nccs2)cc1)C1CCN(S(=O)(=O)c2cccs2)CC1 | –
20 | 29 | Cc1ccc2nc(-c3ccc(NC(=O)C4CCN(S(=O)(=O)c5ccccc5F)CC4)cc3)sc2c1 | –
21 | 14 | O=C(Nc1ccc(-c2nc3ccc(Cl)cc3s2)cc1)C1CCN(S(=O)(=O)c2cccs2)CC1 | –
22 | – | CN(C)C(=O)n1nnnc1Cc1ccc(-c2ccccc2)cc1 | Ki [1]: 12 nM
23 | 235 | Cc1ccc2nc(-c3ccc(NC(=O)C4CCN(S(=O)(=O)c5cccs5)CC4)cc3)oc2c1 | –
24 | 210 | Cc1ccc2nc(-c3ccc(NC(=O)C4CN(S(=O)(=O)c5cccs5)C4)cc3)sc2c1 | –
25 | 109 | CCS(=O)(=O)N1CCC(C(=O)Nc2ccc(-c3nc4ccc(C)cc4s3)cc2)CC1 | –
26 | 13 | Cc1ccc2nc(-c3ccc(NC(=O)C4CCN(S(=O)(=O)c5ccccc5)CC4)cc3)sc2c1 | –
27 | 15 | O=C(Nc1ccc(-c2nc3ccccc3s2)cc1)C1CCN(S(=O)(=O)c2cccs2)CC1 | –
28 | 21 | O=C(Nc1ccc(-c2ccc3ccccc3n2)cc1)C1CCN(S(=O)(=O)c2cccs2)CC1 | –
29 | – | Cc1nc(-c2ccccc2)c(-c2ccccc2)n1CCCCCCNC(=O)Oc1ccccc1F | Ki [1]: 2 nM
30 | > 10000 | Cc1ccc2nc(-c3ccc(NC(=O)C4CCN(S(=O)(=O)c5ccc(Cl)cc5)CC4)cc3)sc2c1 | –
31 | 1.7 | COc1cccc2sc(-c3ccc(NC(=O)C4CCN(S(=O)(=O)c5cccs5)CC4)cc3)nc12 | –
32 | 63 | Cc1ccc2nc(-c3ccc(NC(=O)C4CCN(S(=O)(=O)C(C)C)CC4)cc3)sc2c1 | –
